Source: PubChem BioAssay AID602190 (Broad Institute, 2012)
Records with an inconclusive call do not appear. Activity calls are given as the source filed them.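 How the source made its calls: active means compound whose fitted half-maximal concentration, in every repeat run, is at most twice the top dose tested; inconclusive means repeat runs disagree, or a flat or poor curve fit; inactive means every repeat run called inactive.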

Test system: C. albicans CaCi-2 growth, Alamar Blue fluorescence, 48 h
Assay: single-agent growth inhibition of C. albicans CaCi-2, dose response, CaCi-2 strain, plate reader, dry powder (AID 602190)
Settings: not given
Method in brief: (§1)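 test system = C. albicans CaCi-2, fluconazole-resistant | quantity = inoculum OD600 0.00015 | medium = RPMI 1640 with MOPS, uridine, glucose | signal = Alamar Blue fluorescence | schedule = 48 h static at 37 °C, 2 h stain | controls = amphotericin 10 µM positive control | measure = growth inhibition from lowered fluorescence | doses = dose-response series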

SMILES	AC50 [µM]
O=C(Oc1c(Cl)cc(Cl)c2cccnc12)c1ccco1	0.708
O=C(Nc1nnc(-c2ccc3c(c2)CCCC3)o1)c1ccccc1	17.6
O=C(NNC(=S)Nc1ccc(Cl)c(Cl)c1)c1ccccn1	13
Oc1c(CN2CCc3ccccc3C2)cc(Cl)c2cccnc12	1.57
C/C(=N\NC(=O)c1cc2ccccc2cc1O)c1ccccn1	6.11
Oc1c(C(c2ccc(Cl)cc2)N2CCCC2)ccc2cccnc12 (stereo unspecified)	5.03
O=C(Nc1nc(-c2ccccn2)cs1)c1ccc(Br)s1	5.53
O=C(Nc1nnc(-c2ccc3c(c2)CCCC3)o1)c1ccc(Cl)cc1Cl	17.9
CCOC(=O)N1C(=O)C2(CCCCC2)N(c2ccc(C)cc2)C1=S	4.29
Cc1cc(C)n(-c2nc3ccccc3c(=O)n2OCC#N)n1	6.87
Oc1c(CN2CCN(c3ccccc3)CC2)cc(Cl)c2cccnc12	2.72
CN1CCN(C(c2ccc(C(F)(F)F)cc2)c2ccc3cccnc3c2O)CC1 (stereo unspecified)	4.75
Oc1c(C(c2ccccc2Cl)N2CCCCC2)ccc2cccnc12 (stereo unspecified)	8.88
O=C(Nc1nc(-c2ccccn2)cs1)c1ccc(Cl)s1	6.89

Test system: not listed separately
Assay: as above
Settings: C. albicans CaCi-2 growth, Alamar Blue fluorescence, 48 h; at 26 µM (top of the series)
Method in brief: as §1

SMILES	activity change, negative = inhibition
NC(=O)c1cccc(C(=O)Nc2nc(-c3ccc4c(c3)CCCC4)cs2)c1	4.94% (inactive)
C=CCNC(=S)N/N=C(\C)c1ccccn1	-68% (inactive)
O=C(Nc1nc(-c2ccccn2)cs1)c1ccccc1	6.07% (inactive)
Cc1ccc(C(=O)Nc2nnc(-c3ccccc3)o2)cc1C	-9.38% (inactive)
O=C(Nc1nc(-c2ccc3c(c2)CCCC3)cs1)c1ccccc1	-18.1% (inactive)
Cc1ccc(-c2nc3c(Cl)cc(Cl)cc3c(=O)n2O)cc1	-45% (inactive)
O=C(Nc1nc(-c2ccccc2)cs1)c1ccc(Br)s1	-11.8% (inactive)
